Laboratory results reported in paper PMC3580944 (Journal of medicinal chemistry, 2011).
“Also recorded” adds a separate entry of the source. Where two headings read alike, the source gives them in different places. Marks after values point to notes of the source that are not given here.

Legend:
[1] = Stability in aqueous buffer at 4°C; format: physicochemical; settings: 0.01M Tris/HCl pH 7.4, concentration close to saturation
Summary of the method: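 Excess test compound was stirred 24 h in 0.01 M Tris/HCl, pH 7.4, and centrifuged at 10,000g to give a near-saturated solution. This was stored at 4°C and monitored over time by reverse-phase HPLC (acetonitrile elution).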

[2] = test system: Xenopus laevis tadpoles; test: General anesthetic potency, loss of righting reflexes; format: in vivo; settings: recovery in fresh solution overnight
[3] = molecular target: T1, Torpedo nACh receptor (Tetronarce californica, UniProt P02710+P02712+P02714+P02718); test: Inhibition of ACh-elicited currents of Torpedo nACh receptors in Xenopus oocytes; format: cell-based; settings: 10 μM ACh (~EC20)
Summary of the method: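 Two-electrode voltage clamp at room temperature on Xenopus oocytes. Oocytes were injected with ~25 ng Torpedo subunit cRNA at 2α:1β:1γ:1δ, clamped at −50 mV and perfused with ND96 (pH 7.5) at ~2 mL/min. 10 μM ACh was applied, then ACh plus rising test compound (10 mM DMSO stock diluted in ND96). Applications lasted 15–20 s with ~3 min washes. Currents were normalized to ACh alone and fit to a logistic equation; 3 oocytes.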

[4] = Octanol/water partition coefficient by HPLC; format: physicochemical; settings: estimated by HPLC of both phases
[5] = molecular target: α1β3γ2 GABAA receptors (benzodiazepine site) (Homo sapiens, UniProt P14867+P18507+P28472); format: binding; settings: for Enhancement of specific [3H]flunitrazepam binding: maximal effect; for effect on [3H]flunitrazepam binding above 40 μM: above 40 μM up to 400 μM
[6] = molecular target: human α1β2γ2L GABAA receptor (Homo sapiens, UniProt P14867+P18507+P47870); test: Two electrode voltage clamp of GABAA receptor currents in Xenopus oocytes; format: cell-based; settings: for Imax of GABA current enhancement / nH of GABA current enhancement: 3 μM GABA (~EC5); for nH of GABA concentration response curve in the presence of drug: 6 μM 6; for nH of GABA concentration response curve in the presence of drug / Shift in GABA dose response curve to the left: 4.4 μM propofol; for Shift in GABA dose response curve to the left: twice the tadpole anesthesia EC50: 6 μM 6
[7] = molecular target: α1β3γ2 GABAA receptors (agonist site) (Homo sapiens, UniProt P14867+P18507+P28472); test: Modulation of [3H]muscimol binding to GABAA receptor membranes from HEK293 cells
[8] = molecular target: T1, Torpedo nACh receptor; test: Photoincorporation of [3H]6 into nACh receptor-rich Torpedo membranes; format: binding; settings: for effect on nACh receptor subunit photolabeling by [3H]6: absence of agonist (resting state), 100 μM drug
Summary of the method: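 Electric-organ membranes were held at 2 mg protein/mL in Torpedo saline (pH 7.0) with 1 mM oxidized glutathione. Aliquots (160 pmol ACh sites) were equilibrated 30 min with 1.7 μM tritiated test compound (12 Ci/mmol), alone or with 100 μM tetracaine, 100 μM phencyclidine, 300 μM parent anesthetic and/or 1 mM carbamylcholine. Samples were UV-irradiated (365 nm) on ice for 30 min, then run on SDS-PAGE. Read-outs were fluorography (2 weeks) and scintillation counting of excised subunit bands.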

[9] = test system: GABAA receptor; settings: cited from earlier work
[10] = test system: Xenopus laevis tadpoles; settings: read-out: General Anesthesia LoRR EC50, cited from earlier work
[11] = pure propofol in water; cited from earlier work
[12] = added to carbamylcholine-treated samples

T1 sequence (P02710 25-461): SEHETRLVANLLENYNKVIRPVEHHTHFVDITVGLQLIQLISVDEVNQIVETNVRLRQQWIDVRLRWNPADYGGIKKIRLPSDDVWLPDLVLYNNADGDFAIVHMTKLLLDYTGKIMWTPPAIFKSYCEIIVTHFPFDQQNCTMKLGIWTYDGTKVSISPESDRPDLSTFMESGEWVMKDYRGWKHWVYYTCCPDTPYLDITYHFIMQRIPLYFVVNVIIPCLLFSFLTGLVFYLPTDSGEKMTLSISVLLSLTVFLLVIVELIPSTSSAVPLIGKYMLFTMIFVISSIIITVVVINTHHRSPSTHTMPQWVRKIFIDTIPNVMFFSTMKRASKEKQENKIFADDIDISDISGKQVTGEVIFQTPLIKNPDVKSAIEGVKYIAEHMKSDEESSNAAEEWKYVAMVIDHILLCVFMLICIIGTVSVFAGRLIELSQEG
T1 sequence (P02712 25-493): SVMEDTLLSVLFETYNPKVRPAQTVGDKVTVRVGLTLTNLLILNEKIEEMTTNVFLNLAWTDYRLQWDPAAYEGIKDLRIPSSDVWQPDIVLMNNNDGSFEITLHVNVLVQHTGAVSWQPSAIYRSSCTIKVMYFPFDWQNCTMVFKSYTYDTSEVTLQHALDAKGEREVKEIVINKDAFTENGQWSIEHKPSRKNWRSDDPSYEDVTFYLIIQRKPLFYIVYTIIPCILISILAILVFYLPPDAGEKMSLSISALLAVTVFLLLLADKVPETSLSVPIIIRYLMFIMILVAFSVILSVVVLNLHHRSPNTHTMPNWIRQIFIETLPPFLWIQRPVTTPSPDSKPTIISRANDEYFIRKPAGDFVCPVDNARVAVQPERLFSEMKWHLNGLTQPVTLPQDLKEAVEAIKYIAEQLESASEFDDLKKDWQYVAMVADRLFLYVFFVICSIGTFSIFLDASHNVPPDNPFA
T1 sequence (P02714 18-506): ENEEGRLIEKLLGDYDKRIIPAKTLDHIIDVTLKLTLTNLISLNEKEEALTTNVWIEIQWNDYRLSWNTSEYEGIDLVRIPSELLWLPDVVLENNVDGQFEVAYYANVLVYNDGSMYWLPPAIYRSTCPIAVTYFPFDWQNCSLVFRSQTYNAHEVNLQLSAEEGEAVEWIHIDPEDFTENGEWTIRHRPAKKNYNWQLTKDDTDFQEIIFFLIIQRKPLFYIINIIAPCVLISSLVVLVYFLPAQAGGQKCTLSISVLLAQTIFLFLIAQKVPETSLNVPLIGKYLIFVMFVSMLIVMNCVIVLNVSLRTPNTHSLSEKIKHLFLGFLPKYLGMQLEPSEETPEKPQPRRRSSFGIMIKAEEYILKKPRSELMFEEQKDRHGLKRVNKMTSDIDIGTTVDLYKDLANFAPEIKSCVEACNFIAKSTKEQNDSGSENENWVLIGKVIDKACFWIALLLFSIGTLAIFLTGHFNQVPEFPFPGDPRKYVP
T1 sequence (P02718 22-522): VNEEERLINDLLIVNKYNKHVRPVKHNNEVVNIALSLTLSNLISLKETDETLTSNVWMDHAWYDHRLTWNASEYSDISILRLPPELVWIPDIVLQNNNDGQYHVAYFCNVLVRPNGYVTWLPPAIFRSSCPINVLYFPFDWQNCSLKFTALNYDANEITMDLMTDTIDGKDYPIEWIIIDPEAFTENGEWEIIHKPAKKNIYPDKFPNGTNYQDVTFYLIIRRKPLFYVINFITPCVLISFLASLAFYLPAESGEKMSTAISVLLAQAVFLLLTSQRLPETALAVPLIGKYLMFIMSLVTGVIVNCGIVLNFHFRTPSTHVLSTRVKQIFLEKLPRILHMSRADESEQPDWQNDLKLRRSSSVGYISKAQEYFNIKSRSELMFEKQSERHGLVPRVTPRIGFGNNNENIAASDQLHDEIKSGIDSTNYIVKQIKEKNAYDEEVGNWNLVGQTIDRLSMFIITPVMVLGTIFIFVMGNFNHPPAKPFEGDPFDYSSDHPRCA
Chain of human α1β2γ2L GABAA receptor (P14867 28-456): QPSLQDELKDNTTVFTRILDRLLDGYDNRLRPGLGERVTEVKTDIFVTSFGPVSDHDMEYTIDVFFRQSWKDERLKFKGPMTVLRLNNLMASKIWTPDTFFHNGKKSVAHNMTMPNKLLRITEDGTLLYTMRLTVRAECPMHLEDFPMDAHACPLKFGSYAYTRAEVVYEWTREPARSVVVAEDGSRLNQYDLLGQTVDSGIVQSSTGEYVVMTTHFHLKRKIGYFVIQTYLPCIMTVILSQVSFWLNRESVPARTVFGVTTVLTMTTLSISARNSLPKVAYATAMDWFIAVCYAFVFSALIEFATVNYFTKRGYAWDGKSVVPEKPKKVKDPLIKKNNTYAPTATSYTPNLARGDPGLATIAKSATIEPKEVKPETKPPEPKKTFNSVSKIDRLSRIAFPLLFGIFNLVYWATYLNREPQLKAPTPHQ
Chain of human α1β2γ2L GABAA receptor (P47870 25-512 limits assumed): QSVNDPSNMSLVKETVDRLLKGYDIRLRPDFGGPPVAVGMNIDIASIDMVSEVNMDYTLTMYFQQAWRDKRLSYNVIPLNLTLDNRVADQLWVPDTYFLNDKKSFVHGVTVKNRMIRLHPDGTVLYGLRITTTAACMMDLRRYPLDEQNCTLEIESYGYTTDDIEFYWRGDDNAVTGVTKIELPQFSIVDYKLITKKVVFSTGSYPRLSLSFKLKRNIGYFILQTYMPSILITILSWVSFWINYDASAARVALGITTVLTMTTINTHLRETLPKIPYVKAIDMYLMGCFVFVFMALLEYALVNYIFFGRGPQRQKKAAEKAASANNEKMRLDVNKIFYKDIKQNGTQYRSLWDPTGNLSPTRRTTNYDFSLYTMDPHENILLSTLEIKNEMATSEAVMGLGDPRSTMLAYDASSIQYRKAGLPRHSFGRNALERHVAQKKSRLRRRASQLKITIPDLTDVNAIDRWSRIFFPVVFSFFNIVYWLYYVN
Chain of human α1β2γ2L GABAA receptor (P18507 40-475): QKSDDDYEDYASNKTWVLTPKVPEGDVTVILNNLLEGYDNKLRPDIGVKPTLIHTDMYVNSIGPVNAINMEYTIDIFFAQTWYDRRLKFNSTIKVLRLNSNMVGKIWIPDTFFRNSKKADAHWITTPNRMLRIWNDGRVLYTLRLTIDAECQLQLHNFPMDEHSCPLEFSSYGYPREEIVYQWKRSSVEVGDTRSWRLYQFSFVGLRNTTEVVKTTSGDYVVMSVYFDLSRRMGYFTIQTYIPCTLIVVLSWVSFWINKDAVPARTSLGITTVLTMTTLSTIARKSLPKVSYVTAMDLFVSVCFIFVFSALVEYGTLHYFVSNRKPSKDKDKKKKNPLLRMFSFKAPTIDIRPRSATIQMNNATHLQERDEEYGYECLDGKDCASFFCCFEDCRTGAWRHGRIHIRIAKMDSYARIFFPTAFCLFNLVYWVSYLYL
Chain of α1β3γ2 GABAA receptors (agonist site) (P14867 28-456): as the sequence (P14867 28-456) above
Chain of α1β3γ2 GABAA receptors (agonist site) (P28472 26-473): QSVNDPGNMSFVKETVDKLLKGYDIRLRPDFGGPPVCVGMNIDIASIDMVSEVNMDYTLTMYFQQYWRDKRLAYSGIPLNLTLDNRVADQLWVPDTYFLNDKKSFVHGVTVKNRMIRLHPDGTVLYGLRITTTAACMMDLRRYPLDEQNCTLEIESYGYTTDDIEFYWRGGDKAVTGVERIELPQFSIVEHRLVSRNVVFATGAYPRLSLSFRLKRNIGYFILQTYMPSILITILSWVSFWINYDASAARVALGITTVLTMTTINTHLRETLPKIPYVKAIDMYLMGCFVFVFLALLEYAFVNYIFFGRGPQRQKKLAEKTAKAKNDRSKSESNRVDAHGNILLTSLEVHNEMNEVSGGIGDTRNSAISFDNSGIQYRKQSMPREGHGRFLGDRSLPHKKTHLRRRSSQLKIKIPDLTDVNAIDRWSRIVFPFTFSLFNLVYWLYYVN
Chain of α1β3γ2 GABAA receptors (agonist site) (P18507 40-475): as the sequence (P18507 40-475) above
Chain of α1β3γ2 GABAA receptors (benzodiazepine site) (P14867 28-456): as the sequence (P14867 28-456) above
Chain of α1β3γ2 GABAA receptors (benzodiazepine site) (P28472 26-473): as the sequence (P28472 26-473) above
Chain of α1β3γ2 GABAA receptors (benzodiazepine site) (P18507 40-475): as the sequence (P18507 40-475) above

Row | Structure (SMILES) | nH of ACh current inhibition [3] | Enhancement of specific [3H]flunitrazepam binding ([5]; 1.5 nM [3H]flunitrazepam) | effect on [3H]flunitrazepam binding above 40 μM [5] | Imax of GABA current enhancement [6] [%] | nH of GABA current enhancement [6] | nH of GABA concentration response curve in the presence of drug [6] | Shift in GABA dose response curve to the left [6] | EC50 ([10]; ref Hall et al, 2010 [13]) [µM] | effect on nACh receptor subunit photolabeling by [3H]6 [8] | also measured
1 | CC(C)c1cc(CCCC2(C)N=N2)cc(C(C)C)c1O [Compound 6, 2,6-Diisopropyl-4-[3-(3-methyl-3H-diazirin-3-yl)-propyl]-phenol] | 0.9 ± 0.2 | ~ 150% | caused no further change | 22 ± 6 | 1.4 ± 1.3 | 0.9 ± 0.2 | 9 ^a fold |  |  | time stable in buffer [1]: at least 2.5 days; reversibility of anesthesia [2]: reversible; octanol/water partition coefficient [4]: 15,600 ± 1200; EC50 [5]: ~0.5 µM; EC50 [7]: ~0.5 µM
2 | CC(C)c1cc(CCCC2(C)N=N2)cc(C(C)C)c1O [[^3H]6, ^3H-2,6-Diisopropyl-4-[3-(3-methyl-3H-diazirin-3-yl)-propyl]-phenol] |  |  |  |  |  |  |  |  |  | carbamylcholine-enhanced 3H photoincorporation in nACh receptor α-subunit ([8]; 1.7 μM [3H]6): 3000 cpm; fraction of nACh receptor α-subunits photolabeled ([8]; 1.7 μM [3H]6, carbamylcholine-enhanced): 0.2%
3 | CC(C)c1ccc(C2(C(F)(F)F)N=N2)cc1O [m-TFD-propofol, 2-isopropyl-5-[3-(trifluoromethyl)-3H-diazirin-3-yl]phenol] |  |  |  |  |  |  |  | 3.1 |  | Direct activation ([9]; m-TFD-propofol at 30 μM, ref Hall et al, 2010 [13]): no direct agonist activity
4 | c1ccc(C2(N3CCCCC3)CCCCC2)cc1 [phencyclidine] |  |  |  |  |  |  |  |  | little effect | additional decrease of [3H]6 photoincorporation [8, 12]: ~ 20%
5 | CC(C)c1cccc(C(C)C)c1O [propofol, 2,6-diisopropylphenol] | 0.8 ± 0.1 | ~ 200% | caused a rapid decrease in binding | 16 ± 3 | 1.7 ± 1.2 | 1.1 ± 0.3 | 11 ^a fold | 2.8 |  | additional increase of [3H]6 photoincorporation [8, 12]: ~ 20%; saturated concentration in water [11]: 1 ± 0.02 mM; Direct activation, currents as % of the maximal GABA response ([9]; propofol alone): 30 – 70%; Direct activation ([9]; ref Krasowski et al, 2001 [2]): 67%; Enhancement of [3H]flunitrazepam binding ([5]; 1.5 nM [3H]flunitrazepam): 2x ^a; Direct activation, current as % of maximal GABA response ([6]; absence of GABA): 30–50%; Enhancement of [3H]muscimol binding ([7]; 3 nM [3H]muscimol): 2.4x ^a; effect on [3H]muscimol binding above 30 μM ([7]; above 30 μM): caused a sharp decrease in binding; EC50 ([10]; ref Krasowski et al, 2001 [2]): 1.9 µM
6 | CCCCNc1ccc(C(=O)OCCN(C)C)cc1 [tetracaine] |  |  |  |  |  |  |  |  | little effect; also recorded: no effect | 
